Measured values from ChEMBL document CHEMBL4219151, “Piperidinyl Ureas Chemically Control Defective in Cullin Neddylation 1 (DCN1)-Mediated Cullin Neddylation” (J Med Chem, 2018).
≈ marks a conversion by molar mass, not a printed value. Calls of active or inactive are those of the source. No cut-off for these calls is given here.

Key:
[1] = Solubility of the compound at pH 7.4 after 18 hrs by UV-spectroscopy; assay type: physicochemical; details: buffer
How it was run: (§1)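 Measured in triplicate within at least one experiment; values reported as mean ± standard deviation.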

[2] = Permeability of the compound at 10 uM by PAMPA; assay type: ADME; details: for Papp at 10 µM: PAMPA, read-out: permeability; for permeability: pampa, 10 µM; how it was run: as §1
DCN1-like protein 1 [3] = molecular target: T1, DCN1-like protein 1 (Homo sapiens, UniProt Q96GG9); test: Inhibition of human DCN1-mediated cullin neddylation assessed as reduction in transfer of fluorescein-5-maleimide-tagged NEDD8 from N-terminally acetylated human UBE2M to CUL2-CTD measured for 10 sec by pulse-chase assay
BJ = test: Growth inhibition of human BJ cells; assay type: cell-based
How it was run: (§2)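 In vitro monolayer proliferation assay in BJ cells (normal fibroblasts lacking DCN1 amplification) and HCC95 cells (squamous cell carcinoma line carrying DCN1 amplification). EC50 is reported as mean ± standard deviation from at least one experiment run in triplicate. A ">" value means less than 50% growth inhibition at the highest concentration tested.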

HCC95 = test: Growth inhibition of human HCC95 cells; assay type: functional, cell-based; how it was run: as §2
Homo sapiens = species: Homo sapiens; test: Inhibition of human RBX1-catalyzed CUL2(CTD) neddylation assessed as reduction in transfer of N-terminal cys-tagged NEDD8 from UBE2M to CUL2-CTD at 12.5 uM measured up to 6 mins by pulse-chase assay
How it was run: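 In vitro pulse-chase monitoring NEDD8 transfer from UBE2M to the CUL2 C-terminal domain, stimulated by DCN1 together with RBX1. The CUL2 domain stands in for cullins 1-5. The assay is a variation of a previously published pulse-chase format, also run against each of the five DCN family members.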

DCN1-like protein 1 [4] = molecular target: T1, DCN1-like protein 1
DCN1-like protein 1 [5] = molecular target: T1, DCN1-like protein 1; test: Binding affinity biotinylated human GST-tagged DCN1 by ITC method

T1 sequence (Q96GG9 whole entry): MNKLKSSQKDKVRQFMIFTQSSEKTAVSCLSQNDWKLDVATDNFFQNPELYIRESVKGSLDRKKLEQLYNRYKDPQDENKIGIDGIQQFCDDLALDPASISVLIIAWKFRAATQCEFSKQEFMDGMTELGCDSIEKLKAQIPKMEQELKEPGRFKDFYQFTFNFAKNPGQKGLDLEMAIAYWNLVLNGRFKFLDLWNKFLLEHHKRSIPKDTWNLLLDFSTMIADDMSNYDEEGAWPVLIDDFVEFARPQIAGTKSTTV

Row | Structure (SMILES) | solubility at 18 h [1] | Papp at 10 µM [2] | EC50 (DCN1-like protein 1 [3]) | EC50 (BJ) | EC50 (HCC95) | inhibition (Homo sapiens) | IC50 (DCN1-like protein 1 [4]) | permeability [2] | Kd (DCN1-like protein 1 [5])
1 | CC(C)(C)N1CCC(N(Cc2ccc3c(c2)OCO3)C(=O)Nc2cccc(C(F)(F)F)c2)CC1 | 75 µM (≈ 35.8 µg/mL) | > 2200 ×10⁻⁶ cm/s | 0.37 µM | > 40 µM | > 40 µM | inactive | 0.31 µM |  | 
2 | CCCN1CCC(N(Cc2ccc3c(c2)OCO3)C(=O)Nc2cccc(C(F)(F)F)c2)CC1 | 66 µM (≈ 30.6 µg/mL) | > 2200 ×10⁻⁶ cm/s |  | > 23 µM | > 40 µM |  |  |  | 
3 | CCCN1CCC(N(Cc2cc(F)cc(C(F)(F)F)c2)C(=O)Nc2cccc(C(F)(F)F)c2)CC1 | 37 µM (≈ 18.7 µg/mL) | > 2200 ×10⁻⁶ cm/s | 0.18 µM | > 23 µM | 21 µM | inactive | 1 µM |  | 
4 | CCCCN(C(=O)Nc1cccc(C(F)(F)F)c1)C1CCN(CCC)CC1 | 70 µM (≈ 27 µg/mL) | > 2200 ×10⁻⁶ cm/s |  |  |  |  | 1.4 µM |  | 
5 | O=C(Nc1cccc(C(F)(F)F)c1)NC1CCN(Cc2cccc(F)c2)CC1 | 50 µM (≈ 19.8 µg/mL) | > 2200 ×10⁻⁶ cm/s |  |  |  |  | 16 µM |  | 
6 | O=C(Nc1cccc(C(F)(F)F)c1)N(Cc1ccccc1)C1CCN(Cc2ccc3c(c2)OCO3)CC1 | < 0.1 µM | > 2200 ×10⁻⁶ cm/s |  |  |  |  | 12 µM |  | 
7 | O=C(Nc1cccc(C(F)(F)F)c1)NC1CCN(Cc2ccccc2F)CC1 | 44 µM (≈ 17.4 µg/mL) |  |  |  |  |  | 13 µM | 1500 ×10⁻⁶ cm/s | 
8 | O=C(Nc1cccc(C(F)(F)F)c1)N(Cc1ccccc1)C1CCN(Cc2ccc3c(c2)OCCO3)CC1 | 1 µM (≈ 0.526 µg/mL) | > 2200 ×10⁻⁶ cm/s |  |  |  |  | 0.36 µM |  | 
9 | O=C(Nc1cccc(C(F)(F)F)c1)N(Cc1ccccc1)C1CCNCC1 | 71 µM (≈ 26.8 µg/mL) | > 2200 ×10⁻⁶ cm/s |  |  |  |  | 21 µM |  | 
10 | CCCN1CCC(N(CCOC)C(=O)Nc2cccc(C(F)(F)F)c2)CC1 | 64 µM (≈ 24.8 µg/mL) |  |  |  |  |  | 21 µM | 1600 ×10⁻⁶ cm/s | 
11 | CCCN1CCC(N(Cc2cccnc2)C(=O)Nc2cccc(C(F)(F)F)c2)CC1 | < 0.1 µM |  |  | > 23 µM | > 23 µM |  |  | 1300 ×10⁻⁶ cm/s | 
12 | Cn1nccc1-c1cccc(NC(=O)NC2CCN(Cc3ccccc3)CC2)c1 | 78 µM (≈ 30.4 µg/mL) | > 2200 ×10⁻⁶ cm/s |  |  |  |  | > 67 µM |  | 
13 | CCCN1CCC(N(CCC(C)C)C(=O)Nc2cccc(C(F)(F)F)c2)CC1 | 61 µM (≈ 24.4 µg/mL) |  |  |  |  |  | 2.7 µM | 1500 ×10⁻⁶ cm/s | 
14 | CCCN1CCC(N(CCC)C(=O)Nc2cccc(C(F)(F)F)c2)CC1 | 61 µM (≈ 22.7 µg/mL) |  |  |  |  |  | 10 µM | 1600 ×10⁻⁶ cm/s | 
15 | O=C(Nc1cccc(C(F)(F)F)c1)NC1CCN(Cc2ccccc2)CC1 | 32 µM (≈ 12.1 µg/mL) | 670 ×10⁻⁶ cm/s |  | > 24 µM | > 32 µM |  |  |  | 
16 | O=C(Nc1cccc(-n2cccc2)c1)NC1CCN(Cc2ccccc2)CC1 | 1 µM (≈ 0.374 µg/mL) | 930 ×10⁻⁶ cm/s |  |  |  |  | > 67 µM |  | 

Row | Structure (SMILES) | solubility at 18 h [1] | Papp at 10 µM [2] | EC50 (DCN1-like protein 1 [3]) | EC50 (BJ) | EC50 (HCC95) | inhibition (Homo sapiens) | IC50 (DCN1-like protein 1 [4]) | permeability [2] | Kd (DCN1-like protein 1 [5])
17 | Cc1ccc(NC(=O)NC2CCN(Cc3ccccc3)CC2)cc1Cl | 2.4 µM (≈ 0.859 µg/mL) | > 2200 ×10⁻⁶ cm/s |  |  |  |  | > 67 µM |  | 
18 | O=C(Nc1cccc(C(F)(F)F)c1)N(Cc1ccccc1)C1CCN(Cc2cccnc2)CC1 | 30 µM (≈ 14.1 µg/mL) | > 2200 ×10⁻⁶ cm/s |  |  |  |  | 20 µM |  | 
19 | Cc1ccccc1CN1CCC(NC(=O)Nc2cccc(C(F)(F)F)c2)CC1 | 44 µM (≈ 17.2 µg/mL) |  |  |  |  |  | 4 µM | 1200 ×10⁻⁶ cm/s | 
20 | O=C(Nc1cccc(C(F)(F)F)c1)NC1CCN(Cc2ccc(F)cc2)CC1 | 19 µM (≈ 7.51 µg/mL) | > 2200 ×10⁻⁶ cm/s |  |  |  |  | 14 µM |  | 
21 | CC(C)(C)CCN1CCC(N(Cc2ccccc2)C(=O)Nc2cccc(C(F)(F)F)c2)CC1 | 5.8 µM (≈ 2.68 µg/mL) | > 2200 ×10⁻⁶ cm/s |  |  |  |  | 0.17 µM |  | 
22 | O=C(Nc1cccc(C(F)(F)F)c1)N(Cc1ccccc1)C1CCN(Cc2cc[nH]n2)CC1 | 54 µM (≈ 24.7 µg/mL) | > 2200 ×10⁻⁶ cm/s |  |  |  |  | 2.4 µM |  | 
23 | CCCN1CCC(N(CC2CCCCC2)C(=O)Nc2cccc(C(F)(F)F)c2)CC1 | 90 µM (≈ 38.3 µg/mL) | > 2200 ×10⁻⁶ cm/s |  |  |  |  | 2.4 µM |  | 
24 | CCCS(=O)(=O)N1CCC(N(Cc2ccccc2)C(=O)Nc2cccc(C(F)(F)F)c2)CC1 | 0.5 µM (≈ 0.242 µg/mL) | < 1 ×10⁻⁶ cm/s |  |  |  |  | 0.74 µM |  | 
25 | CCCN1CCC(N(Cc2ccco2)C(=O)Nc2cccc(C(F)(F)F)c2)CC1 | 69 µM (≈ 28.3 µg/mL) | > 2200 ×10⁻⁶ cm/s | 0.57 µM | > 23 µM | > 23 µM |  | 0.75 µM |  | 0.7 µM
26 | O=C(Nc1cccc(C(F)(F)F)c1)N(Cc1ccccc1)C1CCN(CCC(F)(F)F)CC1 | 2.3 µM (≈ 1.09 µg/mL) | 440 ×10⁻⁶ cm/s |  |  |  |  | 23 µM |  | 
27 | O=C(Nc1cccc(C(F)(F)F)c1)N(Cc1ccccc1)C1CCN(CC2CCCC2)CC1 | 48 µM (≈ 22.1 µg/mL) | 990 ×10⁻⁶ cm/s |  |  |  |  | 0.37 µM |  | 
28 | O=C(Nc1ccccc1)NC1CCN(Cc2ccccc2)CC1 | 68 µM (≈ 21 µg/mL) |  |  |  |  |  | > 67 µM | 1400 ×10⁻⁶ cm/s | 
29 | CCCN1CCC(N(Cc2ccccc2)C(=O)Nc2cccc(C(F)(F)F)c2)CC1 | 39 µM (≈ 16.4 µg/mL) |  | 0.4 µM | > 23 µM | > 40 µM |  | 0.82 µM | 1800 ×10⁻⁶ cm/s | 0.86 µM
30 | CCCCN1CCC(N(Cc2ccc3c(c2)OCO3)C(=O)Nc2cccc(C(F)(F)F)c2)CC1 | 71 µM (≈ 33.9 µg/mL) | > 2200 ×10⁻⁶ cm/s | 0.11 µM | > 40 µM | 46 µM |  | 0.36 µM |  | 
31 | O=C(Nc1cccc(C(F)(F)F)c1)NC1CCN(Cc2ccc(Cl)cc2)CC1 | 0.8 µM (≈ 0.329 µg/mL) |  |  |  |  |  | 25 µM | 1300 ×10⁻⁶ cm/s | 
32 | O=C(Nc1cccc(C(F)(F)F)c1)N(Cc1ccccc1)C1CCN(Cc2c[nH]cn2)CC1 | 110 µM (≈ 50.3 µg/mL) | 50 ×10⁻⁶ cm/s |  |  |  |  | 5.9 µM |  | 
